According to ChEMBL document CHEMBL4725434, “Discovery of Selective, Covalent FGFR4 Inhibitors with Antitumor Activity in Models of Hepatocellular Carcinoma” (ACS Med Chem Lett, 2020):
Calls of active or inactive are those of the source. The rule behind the calls is not given here.

Key:
[1] = Oral bioavailability in mouse at 10 mg/kg; format: ADME, organism-based; details: in vivo
Hep 3B2 = experiment: Antitumor activity against human Hep3B cells xenografted in SCID mouse orthotopic model assessed as inhibition of tumor regression at 100 mg/kg, po bid measured after 28 days relative to control; details: time 28.0 day
Huh-7 [2] = experiment: Antitumor activity against human Huh7 cells xenografted in po dosed SCID mouse sorafenib-resistance established model assessed as tumor regression at 100 mg/kg, po bid for 11 days relative to untreated control; details: time 11.0 day
[3] = AUC in mouse at 10 mg/kg, po; format: ADME, organism-based; set-up: dose 10 mg/kg; details: in vivo
[4] = Cmax in mouse at 10 mg/kg, po; format: ADME, organism-based; set-up: route oral, dose 10 mg/kg; details: in vivo
[5] = Oral bioavailability in cynomolgus monkey at 10 mg/kg; format: ADME, organism-based, Macaca fascicularis; details: in vivo
[6] = Half life in rat at 3 mg/kg, iv; format: ADME, organism-based; details: in vivo
[7] = Volume of distribution at steady state in rat 3 mg/kg, iv; format: ADME, organism-based; details: in vivo, read-out: Vdss
[8] = AUC in cynomolgus monkey at 10 mg/kg, po; format: ADME, organism-based, Macaca fascicularis; set-up: dose 10 mg/kg; details: in vivo
[9] = AUC in rat at 10 mg/kg, po; format: ADME, organism-based; set-up: dose 10 mg/kg; details: in vivo
Huh-7 [10] = experiment: Antitumor activity against human Huh7 cells xenografted in po dosed SCID mouse sorafenib-resistance established model assessed as tumor regression at 30 mg/kg, po bid for 11 days relative to untreated control; details: time 11.0 day
[11] = Half life in mouse at 10 mg/kg, po; format: ADME, organism-based; details: in vivo
[12] = Half life in mouse at 3 mg/kg, iv; format: ADME, organism-based; details: in vivo
[13] = Volume of distribution at steady state in cynomolgus monkey at 3 mg/kg, iv; format: ADME, organism-based, Macaca fascicularis; details: in vivo, read-out: Vdss
[14] = Volume of distribution at steady state in mouse at 3 mg/kg, iv; format: ADME, organism-based; details: in vivo, read-out: Vdss
FGFR4 (Homo sapiens) = experiment: In vivo receptor occupancy at FGFR4 in human Huh7 cells xenografted SCID mouse orthotopic model at 100 mg/kg, po qd after 10 hrs relative to control
[15] = Clearance in mouse at 3 mg/kg, iv; format: ADME, organism-based; details: in vivo
[16] = AUC in mouse at 3 mg/kg, iv; format: ADME, organism-based; set-up: dose 3 mg/kg; details: in vivo
[17] = Cmax in rat at 10 mg/kg, po; format: ADME, organism-based; set-up: route oral, dose 10 mg/kg; details: in vivo
Huh-7 [18] = experiment: Antitumor activity against human Huh7 cells xenografted in po dosed SCID mouse sorafenib-resistance established model assessed as tumor regression measured after 11 days relative to untreated control; format: functional, organism-based; details: time 11.0 day
Summary of the method: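 Huh7 tumors grown subcutaneously in SCID mice were made sorafenib-resistant by oral sorafenib at 100 mg/kg daily for […]. Oral dosing was then given at 10, 30 or 100 mg/kg BID for 11 days. Sorafenib 100 mg/kg once daily was the comparator arm. Read-out was tumor growth as %ΔT/ΔC.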

[19] = Oral bioavailability in rat 10 mg/kg; format: ADME, organism-based; details: in vivo
[20] = AUC in rat at 3 mg/kg, iv; format: ADME, organism-based; set-up: dose 3 mg/kg; details: in vivo
[21] = Half life in rat at 10 mg/kg, po; format: ADME, organism-based; details: in vivo
[22] = Clearance in cynomolgus monkey at 3 mg/kg, iv; format: ADME, organism-based, Macaca fascicularis; details: in vivo
[23] = Clearance in rat at 3 mg/kg, iv; format: ADME, organism-based; details: in vivo
[24] = AUC in cynomolgus monkey at 3 mg/kg, iv; format: ADME, organism-based, Macaca fascicularis; set-up: dose 3 mg/kg; details: in vivo
[25] = Half life in cynomolgus monkey at 10 mg/kg, po; format: ADME, organism-based, Macaca fascicularis; details: in vivo
[26] = Half life in cynomolgus monkey at 3 mg/kg, iv; format: ADME, organism-based, Macaca fascicularis; details: in vivo

C=CC(=O)N[C@H]1COC[C@H]1Nc1ncc2cc(-c3c(Cl)c(OC)cc(OC)c3Cl)c(=O)n(C)c2n1
bioavailability [1]: 20%
Activity (Hep 3B2): Active
Activity (Huh-7 [2]): Active
AUC [3]: 2960 ng·h/mL
Cmax [4]: 423 ng/mL
bioavailability [5]: 27%
t1/2 [6]: 2.1 h
Vd [7]: 0.3 L/kg
AUC [8]: 5660 ng·h/mL
AUC [9]: 2230 ng·h/mL
Activity (Huh-7 [10]): Active
half-life [11]: 1.8 h
t1/2 [12]: 2.1 h
Vd [13]: 1.1 L/kg
Vd [14]: 0.63 L/kg
Activity (FGFR4 (Homo sapiens)): >80%
clearance [15]: 17.2 mL/min/kg
AUC [16]: 2910 ng·h/mL
Cmax [17]: 588 ng/mL
Activity (Huh-7 [18]): inactive
bioavailability [19]: 12%
AUC [20]: 5610 ng·h/mL
half-life [21]: 3.2 h
clearance [22]: 8.4 mL/min/kg
clearance [23]: 9 mL/min/kg
AUC [24]: 6420 ng·h/mL
half-life [25]: 2 h
t1/2 [26]: 4.8 h
